Measurements reported in ChEMBL document CHEMBL4024792, “(N-Hydroxycarbonylbenylamino)quinolines as Selective Histone Deacetylase 6 Inhibitors Suppress Growth of Multiple Myeloma in Vitro and in Vivo” (J Med Chem, 2018).

Columns and labels:
[1] = biological target: T1, Protein deacetylase HDAC6 (Homo sapiens) (UniProt Q9UBN7); experiment: Inhibition of HDAC6 in human U266 cells assessed as increase in acetylated tubulin level by immunoblot analysis relative to control; type: cell-based
T1 sequence (whole entry): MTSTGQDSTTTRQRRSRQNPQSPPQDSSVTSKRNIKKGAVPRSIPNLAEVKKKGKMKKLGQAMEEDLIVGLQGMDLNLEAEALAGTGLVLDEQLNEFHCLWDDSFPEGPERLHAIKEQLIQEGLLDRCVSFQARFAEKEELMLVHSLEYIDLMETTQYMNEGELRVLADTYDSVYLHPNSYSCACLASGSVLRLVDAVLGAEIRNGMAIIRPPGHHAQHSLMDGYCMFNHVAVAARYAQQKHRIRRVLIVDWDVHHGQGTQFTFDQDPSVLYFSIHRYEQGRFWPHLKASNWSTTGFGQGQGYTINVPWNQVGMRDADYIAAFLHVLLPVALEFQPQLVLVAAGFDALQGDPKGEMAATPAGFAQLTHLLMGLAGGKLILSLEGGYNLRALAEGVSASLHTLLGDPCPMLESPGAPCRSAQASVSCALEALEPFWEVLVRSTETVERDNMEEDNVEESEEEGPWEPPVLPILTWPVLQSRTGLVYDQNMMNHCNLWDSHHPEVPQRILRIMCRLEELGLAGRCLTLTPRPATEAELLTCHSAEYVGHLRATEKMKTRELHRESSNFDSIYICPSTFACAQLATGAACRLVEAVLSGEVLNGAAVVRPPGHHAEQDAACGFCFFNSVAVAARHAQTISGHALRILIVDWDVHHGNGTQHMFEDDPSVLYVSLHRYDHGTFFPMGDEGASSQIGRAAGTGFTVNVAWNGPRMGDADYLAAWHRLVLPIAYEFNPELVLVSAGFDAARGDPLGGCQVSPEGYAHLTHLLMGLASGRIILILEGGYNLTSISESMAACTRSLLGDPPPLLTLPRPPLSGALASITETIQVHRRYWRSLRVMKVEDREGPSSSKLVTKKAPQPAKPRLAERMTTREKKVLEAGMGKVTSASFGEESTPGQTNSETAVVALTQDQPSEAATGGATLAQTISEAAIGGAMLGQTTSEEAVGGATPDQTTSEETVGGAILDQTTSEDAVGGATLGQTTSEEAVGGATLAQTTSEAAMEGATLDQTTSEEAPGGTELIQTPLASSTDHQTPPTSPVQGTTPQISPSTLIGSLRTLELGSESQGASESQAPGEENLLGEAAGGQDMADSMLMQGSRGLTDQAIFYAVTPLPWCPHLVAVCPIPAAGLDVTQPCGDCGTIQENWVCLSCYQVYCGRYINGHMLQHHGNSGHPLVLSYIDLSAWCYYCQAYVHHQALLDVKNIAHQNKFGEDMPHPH
Summary of the method: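 Multiple myeloma cells harvested in Tris-HCl lysis buffer (pH 7.4) with protease and phosphatase inhibitors, then centrifuged 17,000 g for 30 min at 4 °C. Lysates immunoblotted with specific antibodies for acetylated α-tubulin. Signal detected by ECL on film.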

[2] = test system: RPMI-8226; experiment: Antiproliferative activity against human RPMI8226 cells after 48 hrs by SRB assay; type: functional; details: RPMI-8226, 48 h
Summary of the method: (§1)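 Cells were exposed to test compounds at the indicated concentrations for 48 h. They were then fixed with 10% trichloroacetic acid, stained 30 min with 0.4% SRB in 1% AcOH, and washed with 1% AcOH. Bound dye was solubilized in 10 mM Tris base and OD read at 510 nm. Lines cultured in RPMI 1640 with 20% FBS and penicillin/streptomycin, 37°C, 5% CO2.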

[3] = biological target: T2, NAD-dependent protein deacetylase sirtuin-1 (Homo sapiens, UniProt Q96EB6); experiment: Inhibition of recombinant human N-terminal His-tagged SIRT1 (1 to 747 end residues) expressed in Escherichia coli using Ac-RHK-K(Ac)-AMC as substrate after 30 mins in presence of NAD+ by fluorescence assay
T2 sequence (Q96EB6 whole entry): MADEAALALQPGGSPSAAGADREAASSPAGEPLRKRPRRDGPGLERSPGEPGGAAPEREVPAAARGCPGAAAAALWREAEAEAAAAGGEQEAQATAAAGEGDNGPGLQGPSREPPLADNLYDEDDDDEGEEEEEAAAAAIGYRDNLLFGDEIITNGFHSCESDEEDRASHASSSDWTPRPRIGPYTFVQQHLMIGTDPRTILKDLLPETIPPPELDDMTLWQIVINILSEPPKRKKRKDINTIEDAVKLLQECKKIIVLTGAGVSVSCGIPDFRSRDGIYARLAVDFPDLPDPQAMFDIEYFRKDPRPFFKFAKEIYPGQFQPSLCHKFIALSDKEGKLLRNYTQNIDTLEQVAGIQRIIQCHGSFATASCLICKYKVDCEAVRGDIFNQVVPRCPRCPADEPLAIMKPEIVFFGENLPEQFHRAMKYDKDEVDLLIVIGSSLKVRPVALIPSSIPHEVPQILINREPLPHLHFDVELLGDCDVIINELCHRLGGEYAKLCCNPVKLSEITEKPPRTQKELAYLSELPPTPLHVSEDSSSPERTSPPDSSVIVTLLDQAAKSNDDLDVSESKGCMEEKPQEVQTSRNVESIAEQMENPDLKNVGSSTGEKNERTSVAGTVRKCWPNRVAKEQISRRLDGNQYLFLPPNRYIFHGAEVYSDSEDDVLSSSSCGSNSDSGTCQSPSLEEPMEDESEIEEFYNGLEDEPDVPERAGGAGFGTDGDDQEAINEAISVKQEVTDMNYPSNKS

[4] = biological target: Histone deacetylase 4 (Homo sapiens, UniProt P56524); experiment: Inhibition of recombinant human C-terminal His-tagged/N-terminal GST-tagged HDAC4 (627 to 1084 residues) expressed in insect cells using Boc-K(Ac)-AMC as substrate after 60 mins by fluorescence assay
Sequence of Histone deacetylase 4 (P56524 whole entry, the tested form may be a part): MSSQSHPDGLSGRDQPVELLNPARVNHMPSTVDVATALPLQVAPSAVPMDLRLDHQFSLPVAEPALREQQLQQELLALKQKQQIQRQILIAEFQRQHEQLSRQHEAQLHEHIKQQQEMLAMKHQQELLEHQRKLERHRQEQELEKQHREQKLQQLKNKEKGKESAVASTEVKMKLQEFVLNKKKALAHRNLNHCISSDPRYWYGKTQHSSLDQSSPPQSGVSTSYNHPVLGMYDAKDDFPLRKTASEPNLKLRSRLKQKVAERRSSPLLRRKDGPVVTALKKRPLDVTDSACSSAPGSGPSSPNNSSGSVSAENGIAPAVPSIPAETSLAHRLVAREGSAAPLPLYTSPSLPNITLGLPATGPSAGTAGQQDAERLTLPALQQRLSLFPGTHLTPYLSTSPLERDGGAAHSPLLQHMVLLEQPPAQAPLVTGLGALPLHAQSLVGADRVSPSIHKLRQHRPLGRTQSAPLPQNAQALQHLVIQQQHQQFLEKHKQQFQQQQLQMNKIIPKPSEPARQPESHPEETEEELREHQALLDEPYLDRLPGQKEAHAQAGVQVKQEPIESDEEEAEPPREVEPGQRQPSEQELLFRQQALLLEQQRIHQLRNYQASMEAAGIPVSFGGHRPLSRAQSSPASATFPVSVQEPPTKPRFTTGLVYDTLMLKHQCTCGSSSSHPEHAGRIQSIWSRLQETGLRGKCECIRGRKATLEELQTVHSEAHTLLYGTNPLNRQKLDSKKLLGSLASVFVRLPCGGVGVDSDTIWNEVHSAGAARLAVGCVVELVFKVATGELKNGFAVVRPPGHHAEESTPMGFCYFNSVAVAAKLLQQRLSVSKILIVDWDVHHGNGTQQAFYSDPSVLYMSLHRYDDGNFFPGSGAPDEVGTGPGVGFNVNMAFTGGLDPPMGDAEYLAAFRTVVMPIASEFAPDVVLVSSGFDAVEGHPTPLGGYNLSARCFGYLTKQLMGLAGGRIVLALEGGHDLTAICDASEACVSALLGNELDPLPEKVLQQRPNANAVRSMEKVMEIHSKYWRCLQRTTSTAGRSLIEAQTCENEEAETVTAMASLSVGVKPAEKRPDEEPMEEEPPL

[5] = Antiproliferative activity against human HS5 cells after 48 hrs by SRB assay; type: cell-based; summary of the method: as §1
[6] = biological target: Histone deacetylase 2 (Homo sapiens, UniProt Q92769); experiment: Inhibition of full length recombinant human C-terminal GST-tagged HDAC2 expressed in baculovirus infected insect cells using RHK-K(Ac)-AMC as substrate after 60 mins by fluorescence assay
Sequence of Histone deacetylase 2 (Q92769 whole entry, the tested form may be a part): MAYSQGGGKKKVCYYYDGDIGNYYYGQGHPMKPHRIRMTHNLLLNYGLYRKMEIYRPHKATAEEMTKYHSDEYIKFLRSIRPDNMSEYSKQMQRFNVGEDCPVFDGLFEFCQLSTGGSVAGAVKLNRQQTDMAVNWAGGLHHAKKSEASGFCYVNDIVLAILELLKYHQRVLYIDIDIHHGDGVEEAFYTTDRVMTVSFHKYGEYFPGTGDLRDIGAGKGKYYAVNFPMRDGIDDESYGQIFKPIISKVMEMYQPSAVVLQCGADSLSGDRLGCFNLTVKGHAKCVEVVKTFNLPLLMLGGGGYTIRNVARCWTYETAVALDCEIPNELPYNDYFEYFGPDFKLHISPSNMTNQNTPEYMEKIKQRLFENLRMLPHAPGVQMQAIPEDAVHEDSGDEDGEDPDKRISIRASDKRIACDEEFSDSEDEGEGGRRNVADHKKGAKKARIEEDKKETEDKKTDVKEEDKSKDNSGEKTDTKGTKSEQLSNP

[7] = biological target: Histone deacetylase 5 (Homo sapiens, UniProt Q9UQL6); experiment: Inhibition of recombinant human C-terminal His-tagged HDAC5 (656 to 1122 residues) expressed in insect cells using Boc-K(Ac)-AMC as substrate after 60 mins by fluorescence assay
Sequence of Histone deacetylase 5 (Q9UQL6 whole entry, the tested form may be a part): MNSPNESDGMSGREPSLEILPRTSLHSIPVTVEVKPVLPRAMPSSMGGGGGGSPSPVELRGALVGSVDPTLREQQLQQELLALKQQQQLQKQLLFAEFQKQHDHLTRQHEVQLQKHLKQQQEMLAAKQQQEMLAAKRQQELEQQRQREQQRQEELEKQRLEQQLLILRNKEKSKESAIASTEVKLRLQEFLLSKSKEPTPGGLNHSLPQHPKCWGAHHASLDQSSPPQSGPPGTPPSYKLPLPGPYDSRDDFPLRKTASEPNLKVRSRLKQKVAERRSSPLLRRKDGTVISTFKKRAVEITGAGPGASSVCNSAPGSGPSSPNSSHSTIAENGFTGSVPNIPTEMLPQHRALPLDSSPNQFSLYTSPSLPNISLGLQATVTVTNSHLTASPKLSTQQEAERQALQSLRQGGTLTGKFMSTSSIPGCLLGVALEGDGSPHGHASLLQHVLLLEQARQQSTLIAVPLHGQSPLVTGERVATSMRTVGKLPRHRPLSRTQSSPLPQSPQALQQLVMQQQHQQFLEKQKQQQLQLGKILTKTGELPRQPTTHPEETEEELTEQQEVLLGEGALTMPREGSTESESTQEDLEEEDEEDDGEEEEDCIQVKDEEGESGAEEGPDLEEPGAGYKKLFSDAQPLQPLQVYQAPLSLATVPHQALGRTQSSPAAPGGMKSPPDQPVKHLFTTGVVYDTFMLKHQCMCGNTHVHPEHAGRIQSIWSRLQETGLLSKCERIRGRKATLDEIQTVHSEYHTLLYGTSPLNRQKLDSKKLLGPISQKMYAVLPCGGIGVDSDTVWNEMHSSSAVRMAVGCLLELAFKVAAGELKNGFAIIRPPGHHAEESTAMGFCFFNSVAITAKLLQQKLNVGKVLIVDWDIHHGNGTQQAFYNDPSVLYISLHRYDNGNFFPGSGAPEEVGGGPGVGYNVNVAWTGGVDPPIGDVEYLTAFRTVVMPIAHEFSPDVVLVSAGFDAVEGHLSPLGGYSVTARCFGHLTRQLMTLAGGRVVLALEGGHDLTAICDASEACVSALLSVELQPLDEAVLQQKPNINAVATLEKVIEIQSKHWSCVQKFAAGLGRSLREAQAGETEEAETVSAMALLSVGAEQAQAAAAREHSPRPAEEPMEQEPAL

[8] = biological target: Histone deacetylase 3/Nuclear receptor corepressor 2 (HDAC3/NCoR2) (Homo sapiens, UniProt O15379); experiment: Inhibition of full length recombinant human C-terminal His-tagged HDAC3/N-terminal GST-tagged NCOR2 (395 to 489 residues) expressed in insect cells using RHK-K(Ac)-AMC as substrate after 60 mins by fluorescence assay

SMILES | inhibition [1] | GI50 [2] [µM] | IC50 [3] [µM] | IC50 [4] [µM] | GI50 at 48 h [5] [µM] | IC50 [6] [µM] | IC50 [7] [µM] | IC50 [8] [µM]
O=C(NO)c1ccc(CNc2cccc3ncccc23)cc1 | Dose-dependent effect | 11 | > 20 | 4.82 | > 100 | 8.61 | 2.25 | 5.48
O=C(NO)c1ccc(CNc2cccc3cccnc23)cc1 | Dose-dependent effect | 7.49 | > 20 | 4.44 | > 100 | 12.5 | 3.11 | 7.75
